Experimental data from ChEMBL document CHEMBL5154742, “Thiosugar naphthalene diimide conjugates: G-quadruplex ligands with antiparasitic and anticancer activity” (Eur J Med Chem, 2022).

What was measured:
[1] = Selectivity index, ratio of IC50 for human MRC5 cells to IC50 for human HT-29 cells; type: toxicity; conditions: MRC5 cells versus HT-29 cells, read-out: Selectivity Index
Outline: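 Selectivity index: MRC-5 IC50 divided by HT-29 IC50.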

[2] = Drug uptake in Trypanosoma brucei at 10 uM incubated for 2 hrs by fluorescence based multiplate reader method; type: ADME
Trypanosoma brucei = experiment: Antitrypanosomal activity against Trypanosoma brucei incubated for 72 hrs by alamar blue dye based fluorimetry analysis; type: functional, organism-based
Outline: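 Bloodstream-form T. brucei S16 (Lister 427, MiTat 1.2), 1×10^3 per well in HMI-9 with 20% hiFBS, exposed to increasing compound concentrations for 72 h at 37 °C, 5% CO2. Resazurin then added for 4 h, cells lysed with SDS, fluorescence read at ex 550/em 590 nm. IC50 from four-parameter logistic fit; three independent runs, each in triplicate.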

[3] = Selectivity index, ratio of IC50 for cytotoxicity against human MRC5 cells to IC50 for antitrypanosomal activity against Trypanosoma brucei; type: toxicity, cell-based; conditions: MRC5 cells versus Trypanosoma brucei, read-out: Selectivity Index
Outline: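 Selectivity index: MRC-5 IC50 divided by T. brucei IC50.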

Leishmania major = experiment: Antileishmanial activity against Leishmania major (MHOM/IL/80/Friedlin) promastigotes assessed as reduction in parasite growth incubated for 72 hrs by MTT assay; type: functional, organism-based
Outline: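 L. major Friedlin promastigotes, 1×10^6/mL in modified RPMI-1640 with 10% hiFBS, exposed to increasing compound concentrations for 72 h at 28 °C; proliferation read by MTT; IC50 from four-parameter logistic fit versus untreated controls.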

Quadruplex DNA [4] = experiment: Binding affinity to human G-quadruplex telomeric DNA F21T (5'-duplex GGG TTAGGG TTAGGG TTAGGG-3') assessed as change in melting temperature at 5 uM incubated for 5 min by FRET assay; type: nucleic-acid assay
Outline: (§1)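 Fluorescently labelled oligonucleotide annealed (95 °C, 5 min) in 10 mM lithium cacodylate/90 mM LiCl, pH 7.2; 0.2 μM final, with or without ligand. Held 5 min at 25 °C, then heated 0.5 °C/min to 95 °C. Tm taken at normalized signal 0.5; ΔTm = Tm with ligand minus Tm without. Tested in duplicate.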

[5] = Cytotoxicity against human MRC5 cells assessed as reduction in cell viability incubated for 48 hrs by MTT assay; type: toxicity, cell-based
Outline: (§2)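 MTT assay: 5×10^3 cells per well in DMEM with 10% hiFBS (4.5 g/L glucose for HT-29, 1 g/L for MRC-5), exposed to increasing compound concentrations for 48 h at 37 °C. MTT added for 4 h, formazan dissolved in DMSO, absorbance read at 575 nm. IC50 from four-parameter logistic fit.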

[6] = Selectivity index, ratio of IC50 for cytotoxicity against human MRC5 cells to IC50 for antileishmanial activity against Leishmania major (MHOM/IL/80/Friedlin) promastigotes; type: toxicity, cell-based; conditions: read-out: Selectivity Index
Outline: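 Selectivity index: MRC-5 IC50 divided by L. major promastigote IC50.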

Quadruplex DNA [7] = experiment: Binding affinity to human G-quadruplex telomeric DNA F21T (5'-duplex GGG TTAGGG TTAGGG TTAGGG-3') assessed as change in melting temperature at 1 uM incubated for 5 min by FRET assay; type: nucleic-acid assay; outline: as §1
HT-29 = experiment: Cytotoxicity against human HT-29 cells assessed as reduction in cell viability incubated for 48 hrs by MTT assay; type: functional, cell-based; conditions: HT-29, 48 h; outline: as §2

O=C1c2ccc3c4c(c(NCc5cn(CCS[C@@H]6O[C@H](CO)[C@H](O)[C@H](O)[C@H]6O)nn5)cc(c24)C(=O)N1CCN1CCOCC1)C(=O)N(CCN1CCOCC1)C3=O showed a selectivity ratio [1] of 0.9, a Drug uptake [2] of 6.8% and an IC50 (Trypanosoma brucei) of 0.85 µM. It also gave a selectivity ratio [3] of 27.6, an IC50 (Leishmania major) of 30 µM and a ΔTm (Quadruplex DNA [4]) of 5 °C. For the same molecule, the IC50 at 48 h [5] was 23.5 µM, the selectivity ratio [6] was 0.8 and the ΔTm (Quadruplex DNA [7]) was 1 °C. It also gave an IC50 (HT-29) of 26.5 µM.
